Laboratory results from ChEMBL document CHEMBL2177062, “Bile acid-based 1,2,4-trioxanes: synthesis and antimalarial assessment” (J Med Chem, 2012).
The source made the active and inactive calls. No cut-off for these calls is given here.

Test system: Plasmodium yoelii nigeriensis
Test: Antimalarial activity in multidrug-resistant Plasmodium yoelii nigeriensis infected Swiss mouse assessed as suppression of parasitaemia at 96 mg/kg, po two devided dose daily for 4 days
Type: functional
Conditions: 96 mg/kg
How it was run: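 Swiss mice of either sex (20 2 g) inoculated ip with 1 × 10⁶ MDR P. yoelii nigeriensis parasites on day 0. Five mice per dose, given oral doses in groundnut oil from day 0 to 3, twice daily. Parasitaemia read from thin blood smears on day 4. Suppression = [(C − T)/C] × 100 versus untreated controls. 100% means no parasites seen in 50 oil-immersion fields.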

Compound | Activity
C=C(c1ccc(Br)cc1)[C@@H]1CO[C@@]2(CC[C@@]3(C)[C@H](CC[C@@H]4[C@@H]3CC[C@]3(C)[C@@H]([C@H](C)CCC(=O)OC)CC[C@@H]43)C2)OO1 (relative stereo; form 1) [listing 1 of 2 here] | 64.31%
C=C(c1ccc(F)cc1)[C@@H]1CO[C@@]2(CC[C@@]3(C)[C@H](CC[C@@H]4[C@@H]3CC[C@]3(C)[C@@H]([C@H](C)CCC(=O)OC)CC[C@@H]43)C2)OO1 (relative stereo; form 1) [listing 1 of 2 here] | 45.31%
C=C(c1ccccc1)[C@@H]1CO[C@@]2(CC[C@@]3(C)[C@H](CC[C@@H]4[C@@H]3CC[C@]3(C)[C@@H]([C@H](C)C(C)=O)CC[C@@H]43)C2)OO1 (relative stereo; form 1) [listing 1 of 2 here] | 94.31%
C=C(c1ccc(Cl)cc1)[C@@H]1CO[C@@]2(CC[C@@]3(C)[C@H](CC[C@@H]4[C@@H]3CC[C@]3(C)[C@@H](C(C)=O)CC[C@@H]43)C2)OO1 (relative stereo; form 1) [listing 1 of 2 here] | 90.98%
C=C(c1ccc(Br)cc1)[C@@H]1CO[C@@]2(CC[C@@]3(C)[C@H](CC[C@@H]4[C@@H]3CC[C@]3(C)[C@@H](C(C)=O)CC[C@@H]43)C2)OO1 (relative stereo; form 2) [listing 1 of 2 here] | 89.78%
C=C(c1ccc(F)cc1)[C@@H]1CO[C@@]2(CC[C@@]3(C)[C@H](CC[C@@H]4[C@@H]3CC[C@]3(C)[C@@H]([C@H](C)CCC(=O)OC)CC[C@@H]43)C2)OO1 (relative stereo; form 2) [listing 1 of 2 here] | 33.13%
C=C(c1ccccc1)[C@@H]1CO[C@@]2(CC[C@@]3(C)[C@H](CC[C@@H]4[C@@H]3CC[C@]3(C)[C@@H]([C@H](C)CCC(=O)OC)CC[C@@H]43)C2)OO1 (relative stereo; form 1) [listing 1 of 2 here] | 20.6%
C=C(c1ccc(Cl)cc1)[C@@H]1CO[C@@]2(CC[C@@]3(C)[C@H](CC[C@@H]4[C@@H]3CC[C@]3(C)[C@@H]([C@H](C)C(C)=O)CC[C@@H]43)C2)OO1 (relative stereo; form 2) [listing 1 of 2 here] | 34.65%
C=C(c1ccc(F)cc1)[C@@H]1CO[C@@]2(CC[C@@]3(C)[C@H](CC[C@@H]4[C@@H]3CC[C@]3(C)[C@@H]([C@H](C)C(C)=O)CC[C@@H]43)C2)OO1 (relative stereo; form 1) [listing 1 of 2 here] | 86.26%
C=C(c1ccc(Cl)cc1)[C@@H]1CO[C@@]2(CC[C@@]3(C)[C@H](CC[C@@H]4[C@@H]3CC[C@]3(C)[C@@H]([C@H](C)CCC(=O)OC)CC[C@@H]43)C2)OO1 (relative stereo; form 2) [listing 1 of 2 here] | 45.23%
C=C(c1ccc(Br)cc1)[C@@H]1CO[C@@]2(CC[C@@]3(C)[C@H](CC[C@@H]4[C@@H]3CC[C@]3(C)[C@@H]([C@H](C)CCC(=O)OC)CC[C@@H]43)C2)OO1 (relative stereo; form 2) [listing 1 of 2 here] | 18.57%
C=C(c1ccc(Br)cc1)[C@@H]1CO[C@@]2(CC[C@@]3(C)[C@H](CC[C@@H]4[C@@H]3CC[C@]3(C)[C@@H]([C@H](C)C(C)=O)CC[C@@H]43)C2)OO1 (relative stereo; form 2) [listing 1 of 2 here] | 41.83%
C=C(c1ccccc1)[C@@H]1CO[C@@]2(CC[C@@]3(C)[C@H](CC[C@@H]4[C@@H]3CC[C@]3(C)[C@@H]([C@H](C)CCC(=O)OC)CC[C@@H]43)C2)OO1 (relative stereo; form 2) [listing 1 of 2 here] | 43.56%
C=C(c1ccccc1)[C@@H]1CO[C@@]2(CC[C@@]3(C)[C@H](CC[C@@H]4[C@@H]3CC[C@]3(C)[C@@H](O)CC[C@@H]43)C2)OO1 (relative stereo; form 1) [listing 1 of 2 here] | 69.36%
C=C(c1ccc(Br)cc1)[C@@H]1CO[C@@]2(CC[C@@]3(C)[C@H](CC[C@@H]4[C@@H]3CC[C@]3(C)[C@@H](O)CC[C@@H]43)C2)OO1 (relative stereo; form 1) [listing 1 of 2 here] | 76.52%
C=C(c1ccc(Br)cc1)[C@@H]1CO[C@@]2(CC[C@@]3(C)[C@H](CC[C@@H]4[C@@H]3CC[C@]3(C)[C@@H]([C@H](C)C(C)=O)CC[C@@H]43)C2)OO1 (relative stereo; form 1) [listing 1 of 2 here] | 56.73%
C=C(c1ccc(Cl)cc1)[C@@H]1CO[C@@]2(CC[C@@]3(C)[C@H](CC[C@@H]4[C@@H]3CC[C@]3(C)[C@@H]([C@H](C)CCC(=O)OC)CC[C@@H]43)C2)OO1 (relative stereo; form 1) [listing 1 of 2 here] | 56.02%
C=C(c1ccccc1)[C@@H]1CO[C@@]2(CC[C@@]3(C)[C@H](CC[C@@H]4[C@@H]3CC[C@]3(C)[C@@H](C(C)=O)CC[C@@H]43)C2)OO1 (relative stereo; form 1) [listing 1 of 2 here] | 79.89%

Test system: Plasmodium yoelii nigeriensis
Test: Antimalarial activity in multidrug-resistant Plasmodium yoelii nigeriensis infected Swiss mouse assessed as disease cure at 96 mg/kg, po two devided dose daily for 4 days by 28 day survival assay
Type: functional
Conditions: not given
How it was run: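 Swiss mice of either sex (20 2 g) inoculated ip with 1 × 10⁶ MDR P. yoelii nigeriensis (chloroquine-, mefloquine-, halofantrine-resistant) parasites on day 0. Five mice per dose. Oral dosing in groundnut oil (0.1 mL per dose) from day 0 to 3, as two divided doses daily. Thin blood smears on day 4, then twice weekly to day 28. Mice without patent infection by day 28 scored cured; % protection = fraction of mice cured. β-arteether as positive control.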

Compound | Activity
C=C(c1ccc(F)cc1)[C@@H]1CO[C@@]2(CC[C@@]3(C)[C@H](CC[C@@H]4[C@@H]3CC[C@]3(C)[C@@H]([C@H](C)CCC(=O)OC)CC[C@@H]43)C2)OO1 (relative stereo; form 2) [listing 2 of 2 here] | inactive
C=C(c1ccc(Br)cc1)[C@@H]1CO[C@@]2(CC[C@@]3(C)[C@H](CC[C@@H]4[C@@H]3CC[C@]3(C)[C@@H](C(C)=O)CC[C@@H]43)C2)OO1 (relative stereo; form 2) [listing 2 of 2 here] | inactive
C=C(c1ccc(Cl)cc1)[C@@H]1CO[C@@]2(CC[C@@]3(C)[C@H](CC[C@@H]4[C@@H]3CC[C@]3(C)[C@@H](C(C)=O)CC[C@@H]43)C2)OO1 (relative stereo; form 1) [listing 2 of 2 here] | inactive
C=C(c1ccc(Cl)cc1)[C@@H]1CO[C@@]2(CC[C@@]3(C)[C@H](CC[C@@H]4[C@@H]3CC[C@]3(C)[C@@H]([C@H](C)C(C)=O)CC[C@@H]43)C2)OO1 (relative stereo; form 2) [listing 2 of 2 here] | inactive
C=C(c1ccc(F)cc1)[C@@H]1CO[C@@]2(CC[C@@]3(C)[C@H](CC[C@@H]4[C@@H]3CC[C@]3(C)[C@@H]([C@H](C)CCC(=O)OC)CC[C@@H]43)C2)OO1 (relative stereo; form 1) [listing 2 of 2 here] | inactive
C=C(c1ccc(Br)cc1)[C@@H]1CO[C@@]2(CC[C@@]3(C)[C@H](CC[C@@H]4[C@@H]3CC[C@]3(C)[C@@H]([C@H](C)C(C)=O)CC[C@@H]43)C2)OO1 (relative stereo; form 2) [listing 2 of 2 here] | inactive
C=C(c1ccc(Br)cc1)[C@@H]1CO[C@@]2(CC[C@@]3(C)[C@H](CC[C@@H]4[C@@H]3CC[C@]3(C)[C@@H]([C@H](C)C(C)=O)CC[C@@H]43)C2)OO1 (relative stereo; form 1) [listing 2 of 2 here] | inactive
C=C(c1ccccc1)[C@@H]1CO[C@@]2(CC[C@@]3(C)[C@H](CC[C@@H]4[C@@H]3CC[C@]3(C)[C@@H]([C@H](C)CCC(=O)OC)CC[C@@H]43)C2)OO1 (relative stereo; form 2) [listing 2 of 2 here] | inactive
C=C(c1ccc(F)cc1)[C@@H]1CO[C@@]2(CC[C@@]3(C)[C@H](CC[C@@H]4[C@@H]3CC[C@]3(C)[C@@H](O)CC[C@@H]43)C2)OO1 (relative stereo; form 1) | inactive
C=C(c1ccc(Cl)cc1)[C@@H]1CO[C@@]2(CC[C@@]3(C)[C@H](CC[C@@H]4[C@@H]3CC[C@]3(C)[C@@H]([C@H](C)CCC(=O)OC)CC[C@@H]43)C2)OO1 (relative stereo; form 2) [listing 2 of 2 here] | inactive
C=C(c1ccccc1)[C@@H]1CO[C@@]2(CC[C@@]3(C)[C@H](CC[C@@H]4[C@@H]3CC[C@]3(C)[C@@H]([C@H](C)CCC(=O)OC)CC[C@@H]43)C2)OO1 (relative stereo; form 1) [listing 2 of 2 here] | inactive
C=C(c1ccc(F)cc1)[C@@H]1CO[C@@]2(CC[C@@]3(C)[C@H](CC[C@@H]4[C@@H]3CC[C@]3(C)[C@@H]([C@H](C)C(C)=O)CC[C@@H]43)C2)OO1 (relative stereo; form 1) [listing 2 of 2 here] | inactive
C=C(c1ccccc1)[C@@H]1CO[C@@]2(CC[C@@]3(C)[C@H](CC[C@@H]4[C@@H]3CC[C@]3(C)[C@@H](O)CC[C@@H]43)C2)OO1 (relative stereo; form 1) [listing 2 of 2 here] | inactive
C=C(c1ccc(Br)cc1)[C@@H]1CO[C@@]2(CC[C@@]3(C)[C@H](CC[C@@H]4[C@@H]3CC[C@]3(C)[C@@H]([C@H](C)CCC(=O)OC)CC[C@@H]43)C2)OO1 (relative stereo; form 1) [listing 2 of 2 here] | inactive
C=C(c1ccc(Cl)cc1)[C@@H]1CO[C@@]2(CC[C@@]3(C)[C@H](CC[C@@H]4[C@@H]3CC[C@]3(C)[C@@H]([C@H](C)CCC(=O)OC)CC[C@@H]43)C2)OO1 (relative stereo; form 1) [listing 2 of 2 here] | inactive
C=C(c1ccccc1)[C@@H]1CO[C@@]2(CC[C@@]3(C)[C@H](CC[C@@H]4[C@@H]3CC[C@]3(C)[C@@H](C(C)=O)CC[C@@H]43)C2)OO1 (relative stereo; form 1) [listing 2 of 2 here] | inactive
C=C(c1ccc(Cl)cc1)[C@@H]1CO[C@@]2(CC[C@@]3(C)[C@H](CC[C@@H]4[C@@H]3CC[C@]3(C)[C@@H]([C@H](C)C(C)=O)CC[C@@H]43)C2)OO1 (relative stereo; form 1) | inactive
C=C(c1ccc(Br)cc1)[C@@H]1CO[C@@]2(CC[C@@]3(C)[C@H](CC[C@@H]4[C@@H]3CC[C@]3(C)[C@@H](O)CC[C@@H]43)C2)OO1 (relative stereo; form 1) [listing 2 of 2 here] | inactive
C=C(c1ccc(Br)cc1)[C@@H]1CO[C@@]2(CC[C@@]3(C)[C@H](CC[C@@H]4[C@@H]3CC[C@]3(C)[C@@H]([C@H](C)CCC(=O)OC)CC[C@@H]43)C2)OO1 (relative stereo; form 2) [listing 2 of 2 here] | inactive
C=C(c1ccccc1)[C@@H]1CO[C@@]2(CC[C@@]3(C)[C@H](CC[C@@H]4[C@@H]3CC[C@]3(C)[C@@H]([C@H](C)C(C)=O)CC[C@@H]43)C2)OO1 (relative stereo; form 1) [listing 2 of 2 here] | inactive
